In ChEMBL document CHEMBL4049451, “Exploring the Role of N6-Substituents in Potent Dual Acting 5'-C-Ethyltetrazolyladenosine Derivatives: Synthesis, Binding, Functional Assays, and Antinociceptive Effects in Mice ∇” (J Med Chem, 2017):
Calls of active or inactive are those of the source. The rule behind the calls is not given here.

How the values were obtained:
[1] = molecular target: T1, Adenosine receptor A2b (Homo sapiens) (UniProt P29275); assay: Agonist activity at recombinant human adenosine A2B receptor expressed in CHO cell membranes assessed as stimulation of adenylyl cyclase activity relative to NECA; type: functional, cell-based
T1 sequence (whole entry): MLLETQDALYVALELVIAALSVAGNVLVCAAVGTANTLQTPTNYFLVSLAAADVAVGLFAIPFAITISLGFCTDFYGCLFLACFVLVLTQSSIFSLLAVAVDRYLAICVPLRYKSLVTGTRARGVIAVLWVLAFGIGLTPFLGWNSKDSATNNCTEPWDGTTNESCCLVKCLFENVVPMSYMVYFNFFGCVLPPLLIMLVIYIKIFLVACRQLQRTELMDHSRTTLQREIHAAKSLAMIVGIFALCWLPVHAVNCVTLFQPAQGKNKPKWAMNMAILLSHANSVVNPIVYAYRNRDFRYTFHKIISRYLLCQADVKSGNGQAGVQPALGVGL
How it was run: (§1)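 hA2A or hA2B in CHO cell membranes (one high-speed spin, pellet in 50 mM Tris/HCl pH 7.4, used immediately); agonist stimulation of adenylyl cyclase gives EC50; partial agonism judged as efficacy against 100 μM NECA as full agonist. Geometric means, 95% confidence intervals, n = 3.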

[2] = Lipophilicity, log P of the compound; type: physicochemical; conditions: octanol/water
[3] = molecular target: Adenosine receptors; A1 & A3 (Homo sapiens) (UniProt P30542+P0DMS8); assay: Selectivity ratio of Ki for recombinant human adenosine A3 receptor expressed in CHO cell membranes to Ki for recombinant human adenosine A1 receptor expressed in CHO cell membranes; type: cell-based
How it was run: (§2)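 CHO membranes with stable human A1, A2A, A3 or rat A3 (1000g then 100 000g spin, stored -80 °C). Competition: hA1 1 nM [3H]CCPA, nonspecific with 1 mM theophylline; hA2A 10 nM [3H]NECA; hA3 1 nM [3H]HEMADO; rA3 30 nM [3H]NECA; latter three nonspecific with 100 μM R-PIA.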

Homo sapiens [4] = species on record: Homo sapiens; assay: Selectivity ratio of Ki for recombinant human adenosine A2A receptor expressed in CHO cell membranes to Ki for recombinant human adenosine A3 receptor expressed in CHO cell membranes; type: cell-based; how it was run: as §2
Adenosine receptor A3 [5] = molecular target: T2, Adenosine receptor A3 (Rattus norvegicus, UniProt P28647); assay: Displacement of [3H]NECA from recombinant rat adenosine A3 receptor expressed in CHO cell membranes after 3 hrs by microbeta scintillation counting; how it was run: as §2
T2 sequence (P28647 whole entry): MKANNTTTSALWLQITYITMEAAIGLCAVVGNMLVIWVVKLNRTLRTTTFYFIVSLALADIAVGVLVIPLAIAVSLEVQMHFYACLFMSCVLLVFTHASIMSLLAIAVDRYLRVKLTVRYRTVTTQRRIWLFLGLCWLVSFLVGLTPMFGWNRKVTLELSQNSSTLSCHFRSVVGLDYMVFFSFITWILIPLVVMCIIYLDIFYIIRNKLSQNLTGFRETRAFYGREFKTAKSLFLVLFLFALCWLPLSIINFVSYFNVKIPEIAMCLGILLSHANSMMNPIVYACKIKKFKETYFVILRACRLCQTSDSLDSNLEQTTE

Mus musculus [6] = assay: Antinociceptive activity in formalin induced nociceptive mouse model assessed as reduction in late nociceptive behavior administered via ip 10 mins prior to formalin induction measured for 15 to 60 mins; type: functional, organism-based
How it was run: (§3)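 Mice, randomized, n = 8–10 per group; ip compound or vehicle (10% DMSO in 0.9% NaCl) 10 min before formalin (1.25% in saline, 30 μL) into dorsal hind paw. Lifting, licking, shaking, flinching timed every 5 min for 60 min; phase 1 0–7 min, phase 2 15–60 min; mean ± SEM.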

Adenosine receptor A1 [7] = molecular target: T3, Adenosine receptor A1 (Homo sapiens, UniProt P30542); assay: Agonist activity at recombinant human adenosine A1 receptor expressed in CHO cell membranes assessed as inhibition of forskolin-stimulated adenylyl cyclase activity after 10 mins in presence of [alpha-32P]ATP; type: functional, cell-based
T3 sequence (P30542 whole entry): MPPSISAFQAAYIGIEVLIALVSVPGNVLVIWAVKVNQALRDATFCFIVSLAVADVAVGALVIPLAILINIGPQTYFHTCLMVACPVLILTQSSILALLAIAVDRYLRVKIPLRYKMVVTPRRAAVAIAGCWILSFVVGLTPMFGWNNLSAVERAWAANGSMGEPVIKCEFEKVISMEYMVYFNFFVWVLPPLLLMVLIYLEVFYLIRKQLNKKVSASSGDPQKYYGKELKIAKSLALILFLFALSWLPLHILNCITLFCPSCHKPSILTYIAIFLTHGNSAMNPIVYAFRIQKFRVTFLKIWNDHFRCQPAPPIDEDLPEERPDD
How it was run: (§4)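 hA1 in CHO cell membranes (single high-speed spin, resuspended in 50 mM Tris/HCl pH 7.4, used immediately); agonist inhibition of forskolin-stimulated adenylyl cyclase; efficacy relative to CCPA as reference full agonist (100%). Geometric means with 95% confidence intervals, n = 3.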

Adenosine receptor A1 [8] = molecular target: T3, Adenosine receptor A1; assay: Displacement of [3H]CCPA from recombinant human adenosine A1 receptor expressed in CHO cell membranes after 3 hrs by microbeta scintillation counting; how it was run: as §2
[9] = molecular target: T4, Adenosine receptor A1 (Homo sapiens) (UniProt P30542); assay: Agonist activity at recombinant human adenosine A1 receptor expressed in CHO cell membranes assessed as inhibition of forskolin-stimulated adenylyl cyclase activity after 10 mins relative to CCPA; type: functional, cell-based; how it was run: as §4
T4 sequence (whole entry): T3 sequence (P30542 whole entry)

Adenosine receptor A3 [10] = molecular target: T5, Adenosine receptor A3 (Homo sapiens, UniProt P0DMS8); assay: Antagonist activity at recombinant human adenosine A3 receptor expressed in CHO cell membranes assessed as reversal of NECA-mediated inhibition of adenylyl cyclase activity after 10 mins by [alpha-32P]ATP assay; type: functional, cell-based
T5 sequence (P0DMS8 whole entry): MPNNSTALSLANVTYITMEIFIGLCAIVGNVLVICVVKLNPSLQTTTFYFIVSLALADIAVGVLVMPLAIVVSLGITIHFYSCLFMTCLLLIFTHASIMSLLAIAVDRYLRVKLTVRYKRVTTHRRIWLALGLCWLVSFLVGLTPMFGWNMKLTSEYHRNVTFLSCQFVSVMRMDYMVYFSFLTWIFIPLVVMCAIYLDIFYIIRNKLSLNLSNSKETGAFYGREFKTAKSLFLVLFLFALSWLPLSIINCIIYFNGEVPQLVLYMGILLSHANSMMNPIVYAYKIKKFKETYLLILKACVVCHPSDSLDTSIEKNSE

Homo sapiens [11] = species on record: Homo sapiens; assay: Selectivity ratio of Ki for recombinant human adenosine A2A receptor expressed in CHO cell membranes to Ki for recombinant human adenosine A1 receptor expressed in CHO cell membranes; type: cell-based; how it was run: as §2
Adenosine receptor A2a [12] = molecular target: T6, Adenosine receptor A2a (Homo sapiens, UniProt P29274); assay: Agonist activity at recombinant human adenosine A2A receptor expressed in CHO cell membranes assessed as stimulation of adenylyl cyclase activity relative to NECA; type: functional, cell-based; how it was run: as §1
[13] = Selectivity ratio of Ki for recombinant rat adenosine A3 receptor expressed in CHO cell membranes to Ki for recombinant human adenosine A3 receptor expressed in CHO cell membranes; type: cell-based; how it was run: as §2
Adenosine receptor A2a [14] = molecular target: T6, Adenosine receptor A2a; assay: Agonist activity at recombinant human adenosine A2A receptor expressed in CHO cell membranes assessed as stimulation of adenylyl cyclase activity by [alpha-32P]ATP assay; type: functional, cell-based; how it was run: as §1
Adenosine receptor A2a [15] = molecular target: T6, Adenosine receptor A2a; assay: Displacement of [3H]NECA from recombinant human adenosine A2A receptor expressed in CHO cell membranes after 3 hrs by microbeta scintillation counting; how it was run: as §2
Adenosine receptor A2b = molecular target: T7, Adenosine receptor A2b (Homo sapiens, UniProt P29275); assay: Agonist activity at recombinant human adenosine A2B receptor expressed in CHO cell membranes assessed as stimulation of adenylyl cyclase activity by [alpha-32P]ATP assay; type: functional, cell-based; how it was run: as §1
T7 sequence (P29275 whole entry): T1 sequence (whole entry)

Adenosine receptor A3 [16] = molecular target: T5, Adenosine receptor A3; assay: Displacement of [3H]HEMADO from recombinant human adenosine […] receptor expressed in CHO cell membranes after 3 hrs by microbeta scintillation counting; how it was run: as §2
Mus musculus [17] = assay: Antinociceptive activity in formalin induced nociceptive mouse model assessed as reduction in nociceptive behavior at 0.5 mg/kg, ip administered 10 mins prior to formalin induction measured up to 7 mins; type: functional, organism-based; how it was run: as §3
Mus musculus [18] = assay: Antinociceptive activity in formalin induced nociceptive mouse model assessed as reduction in nociceptive behavior at 0.5 mg/kg, ip administered 10 mins prior to formalin induction measured for 15 to 60 mins; type: functional, organism-based; how it was run: as §3
[19] = molecular target: T1, Adenosine receptor A2b (Homo sapiens); assay: Partial agonist activity at recombinant human adenosine A2B receptor expressed in CHO cell membranes assessed as stimulation of adenylyl cyclase activity by [alpha-32P]ATP assay relative to NECA; type: functional, cell-based; how it was run: as §1

T6 sequence (P29274 whole entry): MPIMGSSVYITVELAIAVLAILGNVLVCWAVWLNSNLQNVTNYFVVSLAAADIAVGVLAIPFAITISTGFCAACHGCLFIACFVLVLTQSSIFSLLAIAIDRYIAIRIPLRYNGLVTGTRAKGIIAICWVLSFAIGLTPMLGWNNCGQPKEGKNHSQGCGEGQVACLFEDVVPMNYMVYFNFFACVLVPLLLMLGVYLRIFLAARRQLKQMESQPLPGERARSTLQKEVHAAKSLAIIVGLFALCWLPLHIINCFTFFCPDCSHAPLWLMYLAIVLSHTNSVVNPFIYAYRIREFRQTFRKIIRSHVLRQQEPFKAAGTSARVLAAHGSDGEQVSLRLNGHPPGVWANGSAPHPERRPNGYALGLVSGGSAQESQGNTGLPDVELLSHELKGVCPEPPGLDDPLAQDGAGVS

In the case of `CCn1nnc([C@H]2O[C@@H](n3cnc4c(NCc5cccc(Cl)c5)ncnc43)[C@H](O)[C@@H]2O)n1`, the Efficacy [1] is reported as > 90%, the logP [2] is reported as 2.57 and the Ratio Ki [3] is reported as 0.27. The Ratio Ki (Homo sapiens [4]) was 77, the Ki (Adenosine receptor A3 [5]) was 0.00269 µM and the Activity (Mus musculus [6]) was “Dose-dependent effect”. The EC50 (Adenosine receptor A1 [7]) was 0.0585 µM, the Ki (Adenosine receptor A1 [8]) was 0.00141 µM and the Efficacy [9] was > 90%. For the same molecule, the EC50 (Adenosine receptor A3 [10]) was 0.0022 µM, the Ratio Ki (Homo sapiens [11]) was 21 and the Efficacy (Adenosine receptor A2a [12]) was > 90%. The Ratio Ki [13] was 6.9, the EC50 (Adenosine receptor A2a [14]) was 0.00671 µM and the Ki (Adenosine receptor A2a [15]) was 0.0298 µM. For the same molecule, the EC50 (Adenosine receptor A2b) was 0.592 µM and the Ki (Adenosine receptor A3 [16]) was 0.000386 µM.

For `CNC(=O)[C@H]1O[C@@H](n2cnc3c(NCc4cccc(I)c4)nc(Cl)nc32)[C@H](O)[C@@H]1O`, the Activity (Mus musculus [17]) was “inactive” and the Activity (Mus musculus [18]) was “inactive”.

For `CCn1nnc([C@H]2O[C@@H](n3cnc4c(NCc5cccc(F)c5)ncnc43)C(O)C2O)n1` (single isomer, unassigned), the Ratio Ki [3] was 0.32, the Ratio Ki (Homo sapiens [4]) was 62 and the Ki (Adenosine receptor A3 [5]) was 0.00926 µM. The EC50 (Adenosine receptor A1 [7]) was 0.147 µM, the Ki (Adenosine receptor A1 [8]) was 0.00373 µM and the Efficacy [9] was > 90%. For the same molecule, the EC50 (Adenosine receptor A3 [10]) was 0.0125 µM, the Ratio Ki (Homo sapiens [11]) was 20 and the Efficacy (Adenosine receptor A2a [12]) was > 90%. For the same molecule, the Ratio Ki [13] was 7.7, the EC50 (Adenosine receptor A2a [14]) was 0.0144 µM and the Ki (Adenosine receptor A2a [15]) was 0.074 µM. For the same molecule, the EC50 (Adenosine receptor A2b) was 1.1 µM, the Activity [19] was 86% and the Ki (Adenosine receptor A3 [16]) was 0.0012 µM.

Work on `CCn1nnc([C@H]2O[C@@H](n3cnc4c(NCC5CC5)ncnc43)[C@H](O)[C@@H]2O)n1` yielded a Ratio Ki [3] of 1.3, a Ratio Ki (Homo sapiens [4]) of 196 and a Ki (Adenosine receptor A3 [5]) of 0.0652 µM. For the same molecule, the EC50 (Adenosine receptor A1 [7]) was 0.00773 µM, the Ki (Adenosine receptor A1 [8]) was 0.000438 µM and the Efficacy [9] was > 90%. For the same molecule, the EC50 (Adenosine receptor A3 [10]) was 0.00353 µM, the Ratio Ki (Homo sapiens [11]) was 256 and the Efficacy (Adenosine receptor A2a [12]) was > 90%. For the same molecule, the Ratio Ki [13] was 110 to 114, the EC50 (Adenosine receptor A2a [14]) was 0.0166 µM and the Ki (Adenosine receptor A2a [15]) was 0.112 µM. The EC50 (Adenosine receptor A2b) was 0.637 µM, the Activity [19] was 81% and the Ki (Adenosine receptor A3 [16]) was 0.000575 µM.

For `CCn1nnc([C@H]2O[C@@H](n3cnc4c(NC5CC5)ncnc43)[C@H](O)[C@@H]2O)n1`, the Ratio Ki [3] was 1, the Ratio Ki (Homo sapiens [4]) was 168 and the Ki (Adenosine receptor A3 [5]) was 0.066 µM. It also gave an EC50 (Adenosine receptor A1 [7]) of 0.00766 µM, a Ki (Adenosine receptor A1 [8]) of 0.000864 µM and an EC50 (Adenosine receptor A3 [10]) of 0.0054 µM. It also gave a Ratio Ki (Homo sapiens [11]) of 170, a Ratio Ki [13] of 76 and an EC50 (Adenosine receptor A2a [14]) of 0.0216 µM. It also gave a Ki (Adenosine receptor A2a [15]) of 0.146 µM, an EC50 (Adenosine receptor A2b) of 0.222 µM and an Activity [19] of 86%. It also gave a Ki (Adenosine receptor A3 [16]) of 0.000875 µM.
